Test results published in paper PMC4102602 (European journal of oral sciences, 2013).
Read-outs that look alike come from different tables or passages of the source. One block for each substance: values may come before it.

Assays:
[1] = system: MC3T3-E1 osteoblast-like cells; conditions: osteogenic cell attachment; cited from earlier work
[2] = system: MC3T3 cells (RGD-binding integrin receptors); assay type: cell-based, mouse; conditions: for residual MC3T3 cell attachment activity after preincubating cells with RGD: 30 min preincubation, 25 μM peptide coating concentration, Fig. 4A; for cell attachment activity remaining after preincubating cells with RGD: mean ± S.E, N = 5-6
In short: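 MC3T3 cells were preincubated in tubes for 30 min with RGD tripeptide (up to 500 μM) in serum-free medium with 0.1% BSA. FBS was then added to 10% v/v, and cells were pelleted (600 × g, 5 min) and washed twice. Cells were plated at 30,000/well on BSA-aftercoated polystyrene wells coated with 25 μM peptide for 2 h at 37°C. Attachment was read by hexosaminidase activity, as % of no-RGD control.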

[3] = system: MG63 human osteoblast-like cells; assay type: cell-based; conditions: over the range of surface concentrations shown for P3 in Fig. 3; mean ± S.E; N = at least 6
In short: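 MG63 cells grown in MEM plus NEAA with heat-inactivated 10% FBS. 96-well non-tissue-culture polystyrene plates were coated with peptide, washed, aftercoated with BSA and washed; uncoated plates served as control. Cells were seeded at 30,000/well in serum-free medium for 2 h at 37°C, washed three times with PBS, and counted by hexosaminidase activity as percent of control. Adsorbed peptide was quantified by micro BCA at 562 nm.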

[4] = system: MC3T3-E1 osteoblast-like cells; assay type: cell-based, mouse; conditions: for level of MC3T3 cell attachment / enhancement in the level of MC3T3 osteoprogenitor cell attachment / EC50: Fig. 2; for enhancement in the level of MC3T3 osteoprogenitor cell attachment: coating concentration as low as 1 μM; for EC50: read-out: half-maximal effect on MC3T3 cell attachment, peptide solution phase (coating) concentration, 30,000 cells/well, serum-free, 2 h, 37°C; for maximal increase of MC3T3 cell attachment: solution phase concentrations as high as 50 – 200 μM, control = uncoated wells
In short: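 Non-tissue-culture 96-well polystyrene was coated overnight with peptide solutions, washed, aftercoated with BSA and washed again; uncoated wells served as control. MC3T3-E1 cells were grown in MEM-α with 5% FBS and 5% NCS, then plated at 30,000 cells/well in serum-free medium for 2 h at 37°C. After three PBS washes, attachment was quantified by hexosaminidase activity as % of control. Mean ± SEM, ≥3 independent cultures.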

Substance: BSP peptide 278-302 [P4]
attachment potency greater than that of peptide P2 (281-290) [1]: 1-2 orders of magnitude

Substance: arg-gly-asp [RGD, reference compound]
block of the attachment of cells to the hBSP peptides ([2]; soluble RGD, MC3T3 cells): 80-90%

Substance: hBSP peptide 278-290 [DB2]
residual MC3T3 cell attachment activity after preincubating cells with RGD ([2]; 500 μM RGD): 10-20 % of control
maximal percentage increase in the attachment of MG63 cells [3]: 422 ± 41%

EC50 [4]: ~1 µM
Substance: hBSP peptide 278-292 [DB4]
cell attachment activity remaining after preincubating cells with RGD ([2]; 1 μM RGD, MC3T3 cells): 28 ± 10%
cell attachment activity remaining after preincubating cells with RGD ([2]; 500 μM RGD, MC3T3 cells): 14 ± 9%
level of MC3T3 cell attachment ([4]; 1 μM coating solution): 380 % of control
level of MC3T3 cell attachment ([4]; 10 μM coating solution, % of control): 540%
level of MC3T3 cell attachment ([4]; 50 μM coating solution, % of control): 590%
level of MC3T3 cell attachment ([4]; 100 μM coating solution, % of control): 670%
level of MC3T3 cell attachment ([4]; 200 μM coating solution, % of control): 710%
enhancement in the level of MC3T3 osteoprogenitor cell attachment [4]: several-fold
maximal percentage increase in the attachment of MG63 cells [3]: 731 ± 100%

EC50 [4]: ~1 µM
Substance: hBSP peptide 278-293 [P3]
residual MC3T3 cell attachment activity after preincubating cells with RGD ([2]; 500 μM RGD): 10-20 % of control
attachment potency greater than that of peptide P2 (281-290) [1]: 1-2 orders of magnitude
enhancement in the level of MC3T3 osteoprogenitor cell attachment [4]: several-fold

Substance: hBSP peptide 279-292 [DB5]
maximal increase of MC3T3 cell attachment [4]: 150-300 % of control

Substance: hBSP peptide 279-293 [DB3]
maximal percentage increase in the attachment of MG63 cells [3]: 228 ± 14%

Substance: hBSP peptide 281-293 [DB1]
residual MC3T3 cell attachment activity after preincubating cells with RGD ([2]; 500 μM RGD): 10-20 % of control
maximal increase of MC3T3 cell attachment [4]: 150-300 % of control
maximal percentage increase in the attachment of MG63 cells [3]: 371 ± 21%
